ChEMBL document CHEMBL4219161, “New phenylaniline derivatives as modulators of amyloid protein precursor metabolism” (Bioorg Med Chem, 2018)

Tests used:
Format in all cases: cell-based
[1] = target: T1, Amyloid-beta precursor protein (Homo sapiens, UniProt P05067); test: Modulation of human wild-type APP695 expressed in SH-SY5Y cells assessed as inhibition of amyloid beta (1 to 40 residues) production measured after 24 hrs
Procedure, shortened: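 SY5Y-APPwt cells (stable human APP695 clone) were exposed to compound for 24 h. Conditioned medium was spun at 200×g, frozen at −80 °C and assayed by ELISA for Aβ1-40 or Aβ1-42, with samples in duplicate and experiments in triplicate. Values were normalised to untreated control set to 100%. IC50 is the concentration lowering secreted Aβ to 50% of basal; mean of ≥3 independent experiments.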

[2] = target: T1, Amyloid-beta precursor protein; test: Modulation of human wild-type APP695 expressed in SH-SY5Y cells assessed as increase in CTFalpha level at 3 uM measured after 24 hrs by Western blot analysis relative to chloroquine
Procedure, shortened: (§1)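 SY5Y stably transfected with human APP695 (pcDNA3.1, G418-selected clone SY5Y-APPwt) was plated 24 h before treatment and exposed to compound for 24 h. Lysates were made in Laemmli buffer with protease inhibitors and sonicated. 20 µg protein/lane was run on 16% Tris-Tricine gel and blotted to PVDF. Blots were probed overnight at 4 °C with APP C-terminal (last 17 aa) rabbit antiserum 1:4000 and developed by chemiluminescence. Band area was quantified with H3 reprobe. Result is the fragment level ratio of compound to chloroquine, both at 3 µM; mean of ≥3 independent experiments.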

[3] = Cytotoxicity against human SH-SY5Y cells after 72 hrs by MTT assay
Procedure, shortened: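 SH-SY5Y cells grown in DMEM with 10% heat-inactivated FBS, 2 mM L-glutamine, non-essential amino acids and penicillin/streptomycin at 37 °C, 5% CO2. Cells were exposed to compounds at 100, 50, 10, 5, 1, 0.5, 0.1 and 0.05 µM, in under 0.1% DMSO, for 72 h. Growth was read by colorimetric MTT; CC50 taken as the concentration causing 50% cell death.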

[4] = target: T1, Amyloid-beta precursor protein; test: Modulation of human wild-type APP695 expressed in SH-SY5Y cells assessed as increase in AICD level at 3 uM measured after 24 hrs by Western blot analysis relative to chloroquine; procedure, shortened: as §1
[5] = target: T1, Amyloid-beta precursor protein; test: Modulation of human wild-type APP695 expressed in SH-SY5Y cells assessed as increase in CTFalpha level at 3 uM measured after 24 hrs by Western blot analysis relative to amodiaquine
Procedure, shortened: (§2)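 Stable human APP695 SY5Y clone (SY5Y-APPwt) was treated with compound for 24 h and lysed in Laemmli buffer with protease inhibitors. 20 µg protein/lane was separated on 16% Tris-Tricine gel and transferred to PVDF. Blots were probed with rabbit antiserum against the APP C-terminal 17 residues (1:4000, overnight at 4 °C) and read by chemiluminescence with densitometric area-under-curve. H3 was used as reprobe.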

[6] = target: T1, Amyloid-beta precursor protein; test: Modulation of human wild-type APP695 expressed in SH-SY5Y cells assessed as increase in […] level at 3 uM measured after 24 hrs by Western blot analysis relative to amodiaquine; procedure, shortened: as §2
[7] = target: T1, Amyloid-beta precursor protein; test: Modulation of human wild-type APP695 expressed in SH-SY5Y cells assessed as increase in CTFalpha level at 10 uM measured after 24 hrs by Western blot analysis relative to chloroquine; procedure, shortened: as §2
[8] = target: T1, Amyloid-beta precursor protein; test: Modulation of human wild-type APP695 expressed in SH-SY5Y cells assessed as increase in CTFalpha level at 10 uM measured after 24 hrs by Western blot analysis relative to amodiaquine; procedure, shortened: as §2
[9] = target: T1, Amyloid-beta precursor protein; test: Modulation of human wild-type APP695 expressed in SH-SY5Y cells assessed as increase in […] level at 10 uM measured after 24 hrs by Western blot analysis relative to amodiaquine; procedure, shortened: as §2

T1 sequence (P05067 whole entry, the tested form may be a part): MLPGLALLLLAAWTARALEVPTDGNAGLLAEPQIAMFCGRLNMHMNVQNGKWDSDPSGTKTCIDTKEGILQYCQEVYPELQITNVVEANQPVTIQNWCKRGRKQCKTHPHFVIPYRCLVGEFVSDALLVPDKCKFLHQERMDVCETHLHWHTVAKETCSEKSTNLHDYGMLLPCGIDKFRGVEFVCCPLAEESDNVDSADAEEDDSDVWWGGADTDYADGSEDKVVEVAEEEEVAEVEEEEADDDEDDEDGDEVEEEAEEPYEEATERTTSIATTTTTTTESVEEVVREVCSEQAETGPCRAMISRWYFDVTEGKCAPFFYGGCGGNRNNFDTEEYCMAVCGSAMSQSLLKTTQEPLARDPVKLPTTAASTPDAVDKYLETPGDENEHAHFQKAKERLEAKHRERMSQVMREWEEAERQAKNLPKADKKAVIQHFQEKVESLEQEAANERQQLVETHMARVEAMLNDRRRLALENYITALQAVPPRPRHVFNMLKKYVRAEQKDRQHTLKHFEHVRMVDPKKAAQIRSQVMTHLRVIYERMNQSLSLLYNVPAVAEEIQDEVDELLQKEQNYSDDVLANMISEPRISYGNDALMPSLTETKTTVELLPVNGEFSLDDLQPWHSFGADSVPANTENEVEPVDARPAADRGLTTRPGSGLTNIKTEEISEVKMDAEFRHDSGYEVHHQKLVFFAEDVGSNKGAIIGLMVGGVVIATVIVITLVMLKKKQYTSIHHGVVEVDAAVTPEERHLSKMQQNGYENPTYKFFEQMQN

In the case of `CN(C)CCN(C)Cc1cc(NC(=O)CN2CCCCC2)cc(Nc2ccnc3cc(Cl)ccc23)c1`, the IC50 [1] is reported as 1.7 µM, the fold change (FC) [2] is reported as 2.1 and the CC50 at 72 h [3] is reported as 4 µM. The fold change (FC) [4] was 3.4.

`CCN(CC)Cc1cccc(Nc2ccnc3cc(Cl)ccc23)c1` showed an IC50 [1] of 4.5 µM, a fold change (FC) [2] of 0.6 and a CC50 at 72 h [3] of 12 µM. For the same compound, the fold change (FC) [4] was 0.5.

With `CN(C)Cc1ccccc1Nc1cc(C(=O)NCCN2CCCCC2)cc(C(=O)NCCN2CCCCC2)c1` the IC50 [1] was 8.2 µM, the fold change (FC) [2] was 1 and the CC50 at 72 h [3] was > 100 µM. For the same compound, the fold change (FC) [4] was 3.

With `O=C(CN1CCCCC1)Nc1cc(CN2CCOCC2)cc(Nc2ccnc3cc(Cl)ccc23)c1` the IC50 [1] was 3.1 µM, the fold change (FC) [2] was 0.7 and the CC50 at 72 h [3] was 10 µM. The fold change (FC) [4] was 0.5.

For `CN(C)Cc1ccccc1-c1cc(C(=O)NCCN2CCCCC2)cc(C(=O)NCCN2CCCCC2)c1`, the IC50 [1] was > 10 µM and the CC50 at 72 h [3] was > 100 µM.

Work on `O=C(NCCN1CCCCC1)c1cc(Nc2ccccc2CN2CCCCC2)cc(C(=O)NCCN2CCCCC2)c1` yielded an IC50 [1] of 4.1 µM, a fold change (FC) [5] of 5.6 to 5.75 and a fold change (FC) [6] of 3.2 to 10. For the same compound, the fold change (FC) [7] was 3, the fold change (FC) [2] was 2.8 and the CC50 at 72 h [3] was > 100 µM. For the same compound, the fold change (FC) [4] was 2.3 and the fold change (FC) [8] was 3.

In the case of `CN1CCN(Cc2ccccc2-c2cc(C(=O)NCCN3CCCCC3)cc(C(=O)NCCN3CCCCC3)c2)CC1`, the IC50 [1] is reported as > 10 µM and the CC50 at 72 h [3] is reported as > 100 µM.

Compound `CCN(CC)CCCC(C)Nc1ccnc2cc(Cl)ccc12` (stereo not drawn) [CHLOROQUINE] has an IC50 [1] of 7 µM, a fold change (FC) [2] of 1 and a CC50 at 72 h [3] of 30 µM. It also gave a fold change (FC) [4] of 1.

With `O=C(NCCN1CCCCC1)c1cc(Nc2ccccc2CN2CCOCC2)cc(C(=O)NCCN2CCCCC2)c1` the IC50 [1] was > 10 µM and the CC50 at 72 h [3] was > 100 µM.

For `CN(C)Cc1ccccc1-c1cc(CNCCN2CCCCC2)cc(CNCCN2CCCCC2)c1`, the IC50 [1] was > 10 µM and the CC50 at 72 h [3] was > 100 µM.

Work on `CCN(CC)Cc1cc(Nc2ccnc3cc(Cl)ccc23)ccc1O` [AMODIAQUINE] yielded an IC50 [1] of 4 µM, a fold change (FC) [2] of 0.5 and a CC50 at 72 h [3] of 10 µM. For the same compound, the fold change (FC) [4] was 0.4.

In the case of `CN(C)Cc1ccccc1Nc1cc(CNCCN2CCCCC2)cc(CNCCN2CCCCC2)c1`, the IC50 [1] is reported as > 10 µM and the CC50 at 72 h [3] is reported as > 100 µM.

With `CCN(CC)Cc1cc(NC(=O)CN2CCCCC2)cc(Nc2ccnc3cc(Cl)ccc23)c1` the IC50 [1] was 1.5 µM, the fold change (FC) [2] was 1.6 and the CC50 at 72 h [3] was 4 µM. The fold change (FC) [4] was 0.9.

`CN(C)CCNCc1cc(NC(=O)CN2CCCCC2)cc(Nc2ccnc3cc(Cl)ccc23)c1` showed an IC50 [1] of 2 µM, a fold change (FC) [2] of 1.7 and a CC50 at 72 h [3] of 15 µM. It also gave a fold change (FC) [4] of 2.3.

`c1ccc(Nc2cc(CNCCN3CCCCC3)cc(CNCCN3CCCCC3)c2)c(CN2CCOCC2)c1` showed an IC50 [1] of 6.6 µM, a fold change (FC) [2] of 0.9 and a CC50 at 72 h [3] of 77 µM. The fold change (FC) [4] was 1.3.

For `CN1CCN(c2cc(Nc3ccnc4cc(Cl)ccc34)cc(N3CCN(C)CC3)c2)CC1`, the IC50 [1] was 2.3 µM, the fold change (FC) [2] was 1.4 and the CC50 at 72 h [3] was > 15 µM. The fold change (FC) [4] was 1.1.

`Oc1c(CN2CCCC2)cc(Nc2ccnc3cc(Cl)ccc23)cc1CN1CCCC1` gave an IC50 [1] of 5.1 µM, a fold change (FC) [2] of 0.5 and a CC50 at 72 h [3] of 30 µM. It also gave a fold change (FC) [4] of 0.6.

Compound `Clc1ccc2c(Nc3cc(CN4CCOCC4)cc(NCCN4CCCCC4)c3)ccnc2c1` has an IC50 [1] of 2.5 µM, a fold change (FC) [2] of 1.2 and a CC50 at 72 h [3] of 10 µM. The fold change (FC) [4] was 1.2.

With `CN1CCN(Cc2ccccc2Nc2cc(C(=O)NCCN3CCCCC3)cc(C(=O)NCCN3CCCCC3)c2)CC1` the IC50 [1] was > 10 µM and the CC50 at 72 h [3] was > 100 µM.

For `c1ccc(-c2cc(CNCCN3CCCCC3)cc(CNCCN3CCCCC3)c2)c(CN2CCCCC2)c1`, the IC50 [1] was > 10 µM and the CC50 at 72 h [3] was > 100 µM.

In the case of `O=C(NCCN1CCCCC1)c1cc(C(=O)NCCN2CCCCC2)cc(-c2ccccc2CN2CCOCC2)c1`, the IC50 [1] is reported as > 10 µM and the CC50 at 72 h [3] is reported as > 100 µM.

For `CN1CCN(Cc2ccccc2-c2cc(CNCCN3CCCCC3)cc(CNCCN3CCCCC3)c2)CC1`, the IC50 [1] was > 10 µM and the CC50 at 72 h [3] was > 100 µM.

For `O=C(NCCN1CCCCC1)c1cc(C(=O)NCCN2CCCCC2)cc(-c2ccccc2CN2CCCCC2)c1`, the IC50 [1] was 6.2 µM, the fold change (FC) [2] was 1.4 and the CC50 at 72 h [3] was > 100 µM. It also gave a fold change (FC) [4] of 1.9.

For `CN1CCN(Cc2ccccc2Nc2cc(CNCCN3CCCCC3)cc(CNCCN3CCCCC3)c2)CC1`, the IC50 [1] was > 10 µM and the CC50 at 72 h [3] was > 100 µM.

Work on `CCN(CC)Cc1cc(NCCN2CCCCC2)cc(Nc2ccnc3cc(Cl)ccc23)c1` yielded an IC50 [1] of 10 µM, a fold change (FC) [2] of 0.5 and a CC50 at 72 h [3] of 15 µM. It also gave a fold change (FC) [4] of 0.4.

`c1ccc(Nc2cc(CNCCN3CCCCC3)cc(CNCCN3CCCCC3)c2)c(CN2CCCCC2)c1` showed an IC50 [1] of 4.6 µM, a fold change (FC) [5] of 5.6 to 5.75 and a fold change (FC) [6] of 3.2 to 10. For the same compound, the fold change (FC) [2] was 2.6, the CC50 at 72 h [3] was > 100 µM and the fold change (FC) [4] was 4. It also gave a fold change (FC) [9] of 10.

In the case of `c1ccc(-c2cc(CNCCN3CCCCC3)cc(CNCCN3CCCCC3)c2)c(CN2CCOCC2)c1`, the IC50 [1] is reported as > 10 µM and the CC50 at 72 h [3] is reported as > 100 µM.
